Assay outcomes: PubChem, The Scripps Research Institute Molecular Screening Center
M5 antag = blocks acetylcholine activation of human M5 receptor | inhibition, % at 3 µM | P08912 | actives 0.59% (n = 360,000) | AID 624040 | CHO-hM5 cells, Fluo-8 calcium fluorescence, ACh EC80;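 active = inhibition above a per-plate cutoff, the mean of that plate's test compounds plus 3 SD, cut at about 27% in these data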;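 note: 0% = acetylcholine EC80 with DMSO and 100% = DMSO without agonist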
Target sequence (P08912 whole entry, looked up): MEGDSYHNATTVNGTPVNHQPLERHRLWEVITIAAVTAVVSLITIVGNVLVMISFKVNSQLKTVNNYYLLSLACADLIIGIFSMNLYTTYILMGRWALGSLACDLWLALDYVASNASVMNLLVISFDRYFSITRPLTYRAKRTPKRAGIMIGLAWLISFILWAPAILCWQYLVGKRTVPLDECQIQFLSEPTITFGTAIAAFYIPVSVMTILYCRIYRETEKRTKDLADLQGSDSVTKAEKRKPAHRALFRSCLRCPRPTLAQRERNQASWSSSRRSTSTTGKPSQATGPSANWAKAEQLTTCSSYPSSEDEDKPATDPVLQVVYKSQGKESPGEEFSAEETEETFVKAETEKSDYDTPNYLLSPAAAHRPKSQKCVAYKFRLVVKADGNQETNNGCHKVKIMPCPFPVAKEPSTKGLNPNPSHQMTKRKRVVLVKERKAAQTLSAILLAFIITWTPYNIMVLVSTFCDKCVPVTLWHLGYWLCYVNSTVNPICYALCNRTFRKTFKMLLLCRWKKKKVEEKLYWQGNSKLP
CHRM5 agonist = agonists of human muscarinic M5 receptor (CHRM5). CHO-K1 hM5 cells, Fluo-8 calcium fluorescence; 0% DMSO wells, 100% maximal acetylcholine response. activation, % at 3 µM. actives 0.19% (n = 360,000);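 active = activation above the run's mean over test compounds plus 3 SD, cut at about 23% in these data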;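 note: signal is peak over basal fluorescence ratio across the kinetic read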
CHRM4 agonist = agonists of human muscarinic M4 receptor (CHRM4) | activation, % at 3 µM | P08173 | actives 0.14% (n = 360,000) | CHO-K1 hM4/Gqi5, Fluo-8 calcium fluorescence; vehicle 0%, full acetylcholine response 100% | AID 624127;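 active = activation above the run mean over all test wells plus 3 SD, cut at about 32% in these data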;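 note: peak over basal fluorescence ratio per well then scaled between controls; 0% = DMSO wells and 100% = acetylcholine at EC100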
CHRM4 antagonist = CHRM4 antagonism in calcium assay. CHO-hM4 cells, ACh EC80, Fluo-8 calcium fluorescence. inhibition, % at 3 µM. actives 0.73% (n = 360,000). AID 624125;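 active = inhibition above its plate's cutoff, the mean inhibition of sample wells plus 3 SD, cut at about 27% in these data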;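 note: 0% = acetylcholine EC80 with DMSO and 100% = DMSO without agonist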
M5 PAM = positive allosteric modulators of human muscarinic M5 receptor. activation, % at 3 µM. actives 0.3% (n = 360,000). CHO-K1 hM5, Fluo-8 calcium, ACh EC20 PAM; 0% = ACh EC20, 100% = ACh EC100. P08912;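 active = activation above the run cutoff, the mean activation of all test compounds plus 3 SD, cut at about 18% in these data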
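system = human M5 receptor in CHO-K1 cells | compound = one concentration, 3 µM final (nominal) | schedule = Post-acetylcholine fluorescence recording 140 s | signal = Fluo-8 calcium dye fluorescence, kinetic read | benchmarks = low control EC20 acetylcholine (0%), high control EC100 acetylcholine (100%) | repeats = singlicate, one well per test compound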
M4 PAM = potentiates acetylcholine response at human M4 receptor; P08173; CHO-K1 hM4/Gqi5, Fluo-8 calcium fluorescence, ACh EC20; 0% = ACh EC20, 100% = maximal ACh; activation, % at 3 µM; actives 0.4% (n = 360,000); AID 624126;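 active = activation above its plate's cutoff, the mean activation of sample wells plus 3 SD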
* hit, by the source's call; + = active, no number; ! = a repeat was not active. Sampled rows, rich in hits. Any-hit rate of the full collection: about 1.8%.

SMILES	M5 antag	CHRM5 agonist	CHRM4 agonist	CHRM4 antagonist	M5 PAM	M4 PAM
COc1ccc(S(=O)(=O)NC(C)C(=O)Nc2ccc3c(c2)OCCO3)cc1OC (stereo not drawn)	9	-2	0	-5	-1	1
CC1CCCN1CC#CC(O)(c1ccccc1)c1ccccc1 (stereo not drawn)	99*	-19	0	97*	-31	-17
O=C(CN1CCCCC1)N1c2ccccc2Oc2ccccc21	23	-8	1	37*	-22	-20
CCN(CC)CCn1c(NCc2ccco2)nc2ccccc21	3	-5	0	8	-3	-4
Nc1cccc2[nH]c(=O)c3ccccc3c12	1	2	1	-2	-1	-1
COc1cccc(CNC(=O)[C@@H]2CCCN2C(=O)[C@@H]2CCCN2C(=O)c2cccc(OC)c2)c1	-2	-1	0	-1	1	8
COCCn1c(=NC(=O)CCS(=O)(=O)c2ccccc2)sc2ccccc21	-1	-1	9	2	-2	-4
CCCNC(=O)C1CCC(CNS(=O)(=O)c2cccc3nsnc23)CC1 (stereo not drawn)	-1	-4	1	3	6	16*
COc1ccc(NS(=O)(=O)c2cccc(C(=O)N3CCN(C/C=C/c4ccccc4)CC3)c2)cc1	13	3	17	4	-10	-11
CC1(Cc2cccc(C(F)(F)F)c2)C(=O)Nc2ccc(-c3ccc(F)c(Cl)c3)cc21 (stereo not drawn)	-1	2	1	-6	1	4
CCCCc1c(-c2ccc(OC)cc2)ncn1CCc1ccccc1OC	10	2	10	33*	-21	-13
COc1ccc(N2C(=O)Cc3c2nc(N)c(C#N)c3N)cc1	-2	5	2	28*	6	10
CCN(CC)CCNC(=O)Cn1nc(-c2ccccc2)c2ccccc2c1=O	8	-10	0	-1	-4	-3
Cc1ccc2c(c1)C(=O)N1[C@H]3c4cc(C)ccc4OC[C@@H]3[C@H](c3ccccc3)[C@]1(C)C(=O)N2	10	-4	1	29*	-18	-15
CC(=O)Nc1ccc(NC(=O)C(C)OC(=O)c2ccc3c(c2)OCCO3)cc1 (stereo not drawn)	3	-4	1	-8	4	32*
NC(Cc1ccc(C(F)(F)F)cc1)c1csc(Nc2ncccn2)n1 (stereo not drawn)	-2	8	13	-7	-1	-4
CC(C)c1ccc(C2NC(=S)NC3=C2C(=O)CCC3)cc1 (stereo not drawn)	10	-8	0	27*	-17	-31
CCN(CC)CCC#CC1(O)c2ccccc2-c2ccccc21	87*	-22	0	73*	-33	-16
O=C1C=C(O)c2cccc(O)c2C1=O	3	4	0	-2	3	4
C/C(=N\Nc1nc2ccccc2s1)c1ccc(Br)s1	9	-1	-1	2	-5	-8
Cc1ccccc1CN1CCN(CC(=O)NC(C)c2ccccc2)CC1 (stereo not drawn)	16	-1	0	12	1	0
Cc1cc(OCC(=O)NNC(=O)c2cccs2)ccc1Br	-9	3	2	0	3	0
CC(=O)c1ccc(NC(=S)NC(NC(=O)c2ccco2)C(Cl)(Cl)Cl)cc1 (stereo not drawn)	4	27*	12	-12	-11	3
CCC1CCCCN1S(=O)(=O)c1ccc([N+](=O)[O-])cc1 (stereo not drawn)	5	-23	-1	28*	-16	-14
O=C(Nc1cc(S(=O)(=O)N2CCCC2)ccc1OCC(F)(F)F)c1ccncc1	-3	0	1	-19	-1	6
SMILES	M5 antag	CHRM5 agonist	CHRM4 agonist	CHRM4 antagonist	M5 PAM	M4 PAM
O=C(/C=C/c1ccccc1)CC(O)(c1ccccc1)C(F)(F)F (stereo not drawn)	7	-7	-2	31*	-5	-27
CC1CC(C)CN(S(=O)(=O)CCNC(=O)c2ccccc2)C1 (stereo not drawn)	-3	0	0	-3	11	5
CC(C)C(=O)NCCn1ccc2ccccc21	-9	-1	1	3	5	30*
CC(=O)c1nn(-c2ccc(Cl)cc2)c(=O)[nH]c1=O	9	0	-1	-6	-2	2
C=CCC[C@@H](Cc1ccc(F)cc1)C(=O)OC[C@@H](NC(=O)[C@H](CC=C)CC(=O)NCCO)C(C)(C)C	0	4	6	-9	2	-2
O=C(CCCC1=NS(=O)(=O)c2ccccc2N1)N1CCN(c2ccccc2)CC1	0	-4	5	-15	-7	3
CC1(C(=O)Nc2cccc3ccccc23)CC1(Br)Br (stereo not drawn)	31*	-10	10	16	-29	-45
COC(=O)[C@]12CCCCC=C1N(Cc1ccccc1)C(=O)[C@H](CC(=O)NCc1ccccc1)C2	6	2	7	-9	2	1
O=C(NC(=S)Nc1ccc(S(=O)(=O)Nc2nccs2)cc1)c1cccc(F)c1	-1	-2	1	1	0	4
CC12CCC(=O)N1C(C(=O)Nc1cc(Cl)ccc1N1CCCC1)CS2 (stereo not drawn)	4	-1	0	-2	-5	4
O=C(C1=C(O)C(=O)N(CCOCCO)C1c1cccc([N+](=O)[O-])c1)c1cccs1 (stereo not drawn)	-12	5	1	-20	22*	3
NC(N)=N/N=C/c1c(Cl)cccc1Cl	-2	29*!	13	-8	-15	-5
O=C(NC(c1ccc2c(c1)OCO2)c1ccccn1)C1CCN(CCOc2ccccc2)CC1 (stereo not drawn)	4	-3	0	8	-3	-2
COc1ccc(NC2=CC(c3cccc(OC)c3)N(c3ccc(OC)cc3)C2=O)cc1 (stereo not drawn)	50*	7	2	24	-8	0
Nc1cccc2c1C(=O)N(CCOc1ccccc1F)C2=O	-5	-3	1	-10	-1	-1
COC(=O)c1ccccc1-c1c2ccc(=N)cc-2oc2cc(N)ccc12	101*	+	+	101*	-46	-20
CC1CCN(CCCCOc2cccc(Br)c2)CC1	14	-7	5	68*	-19	-16
N#Cc1c(F)cccc1N1CCN(Cc2ccc3c(c2)OCO3)CC1	20	-5	2	13	-5	-15
CC(C)NC(=O)C1(C)CN(S(C)(=O)=O)CC(=O)N1CCc1ccccc1F (stereo not drawn)	-1	1	2	-4	7	2
CN(C)S(=O)(=O)c1ccc(Cl)c(C(=O)Nc2ccccc2[N+](=O)[O-])c1	-3	-2	4	-14	4	0
